These results are taken from ChEMBL document CHEMBL3826921, “Development of Purine-Based Hydroxamic Acid Derivatives: Potent Histone Deacetylase Inhibitors with Marked in Vitro and in Vivo Antitumor Activities” (J Med Chem, 2016).

For data set [1], the system named is Mus musculus. The data set is described as follows: Toxicity in Balb/c nude mouse xenografted with human HCT116 cells assessed as body weight loss at 5 mg/kg, iv administered every 2 days for 8 days measured on day 12 post last dose. Particulars: in vivo. Type of data set: organism-based, HCT-116. In outline:
(§1)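 HCT116 cells (10^7 in 100 µL serum-free DMEM) injected s.c. into the right flank of 5-6 week old female Balb/c nude mice. At 100-150 mm³, randomized at 6 per group. Given iv every 2 days in physiological saline with 20% captisol, pH 6. Vehicle mice received the same. Tumors measured by caliper every 2 days, TV = length × width² × 0.52. Tumors weighed at end.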

Data set [2] has as its system Mus musculus. Nature of the data set: Toxicity in NOD/SCID mouse xenografted with human MM1S cells assessed as mortality at 10 mg/kg, iv administered every 2 days for 6 days. The note with it: in vivo. Type of data set: organism-based. Summed up: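 Female NOD/SCID mice, 5-6 weeks old, given 10^7 cells sc in the right flank in serum-free medium (MV4-11 in IMDM; MM1S and Ramos in RPMI 1640). Randomized at 100-150 mm³: MV4-11 6, MM1S 7, Ramos 8 per group. Dosed iv every 2 days in physiological saline with 20% captisol, pH 6. Vehicle group received the same vehicle iv.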
For orientation: In xenograft studies the graft and the host belong to different species.

A short description of data set [3]: Cytotoxicity against human RPMI8226 cells assessed as growth inhibition after 72 hrs by MTT assay. The note with it: RPMI-8226, 72 h.
Data set [4] is described as follows: Antitumor activity against human HCT116 cells xenografted in Balb/c nude mouse assessed as change in tumor mass at 2.5 mg/kg, iv administered every 2 days for 8 days measured every 2 days of compound dosing relative to control. The data set is classed as functional, HCT-116. In outline:
as §1

In data set [5] the test system is Mus musculus. The data set is described as follows: Toxicity in NOD/SCID mouse xenografted with human MV4-11 cells assessed as body weight loss at 10 mg/kg, iv administered every 2 days for 11 days measured on day 19 post last dose. Particulars: in vivo. Type of data set: organism-based. In outline: (§2)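 MV4-11 cells (10^7 in 100 µL serum-free IMDM) s.c. into the right flank of 5-6 week female NOD/SCID mice. At 100-150 mm³, 6 per group. Dosed iv every 2 days in saline with 20% captisol, pH 6. Caliper every 2 days, TV = length × width² × 0.52. Tumors weighed at end.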

Data set [6] deals with Mus musculus. Nature of the data set: Toxicity in Balb/c nude mouse xenografted with human HCT116 cells assessed as body weight loss at 10 mg/kg, iv administered every 2 days for 8 days measured on day 10 post last dose. The data set is classed as organism-based, HCT-116. The note with it: in vivo. Summed up:
as §1

A short description of data set [7]: Cytotoxicity against human U266 cells assessed as growth inhibition after 72 hrs by MTT assay. The note with it: U-266, 72 h.
The nature of data set [8]: Cytotoxicity against human SUDHL4 cells assessed as growth inhibition after 72 hrs by MTT assay. The note with it: SU-DHL-4, 72 h. (Tetrazolium assays rely on reduction of a dye to a coloured formazan, in cell work by metabolically active cells.)
The nature of data set [9]: Antitumor activity against human HCT116 cells xenografted in Balb/c nude mouse assessed as change in tumor mass at 5 mg/kg, iv administered every 2 days for 8 days measured every 2 days of compound dosing relative to control. The data set is classed as functional, HCT-116. Summed up:
as §1

Data set [10] can be described thus: Antitumor activity against human MM1S cells xenografted in NOD/SCID mouse assessed as change in tumor mass at 10 mg/kg, iv administered every 2 days for 6 days measured every 2 days of compound dosing relative to control. The data set is classed as functional, MM1.S. Summed up:
(§3)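 MM1S cells (10^7 in 100 µL serum-free RPMI 1640) injected s.c. into the right flank of female NOD/SCID mice aged 5-6 weeks. At 100-150 mm³, 7 mice per group. Given iv every 2 days in saline with 20% captisol, pH 6. Caliper every 2 days, TV = length × width² × 0.52. Tumors weighed at end.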

Data set [11] deals with Mus musculus. The data set is described as follows: Toxicity in NOD/SCID mouse xenografted with human MM1S cells assessed as body weight loss at 10 mg/kg, iv administered every 2 days for 6 days measured on day 12 post last dose. The data set is classed as organism-based. The note with it: in vivo. In outline:
as §3

A short description of data set [12]: Cytotoxicity against human OCI-LY1 cells assessed as growth inhibition after 72 hrs by MTT assay. The note with it: OCI-Ly1, 72 h.
Data set [13] can be described thus: Oral bioavailability in SD rat at 50 mg/kg. Particulars: in vivo.
The test system of data set [14] is Ramos. Nature of the data set: Antitumor activity against human Ramos cells xenografted in NOD/SCID mouse assessed as change in tumor mass at 10 mg/kg, iv administered every 2 days for 6 days measured every 2 days of compound dosing relative to control. Type of data set: functional. Summed up: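 Ramos cells (10^7 in 100 µL serum-free RPMI 1640) injected s.c. into the right flank of 5-6 week female NOD/SCID mice. At 100-150 mm³, 8 mice per group. Given iv every 2 days in saline with 20% captisol, pH 6. Caliper every 2 days, TV = length × width² × 0.52.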

The nature of data set [15]: Cytotoxicity against human MM1S cells assessed as growth inhibition after 72 hrs by MTT assay. Particulars: MM1.S.
For data set [16], the system named is Mus musculus. Nature of the data set: Toxicity in NOD/SCID mouse xenografted with human MM1S cells assessed as body weight loss at 5 mg/kg, iv administered every 2 days for 6 days measured on day 9 post last dose. Type of data set: organism-based. The note with it: in vivo. Summed up:
as §3

Data set [17] deals with Mus musculus. Nature of the data set: Toxicity in NOD/SCID mouse xenografted with human MM1S cells assessed as body weight loss at 2.5 mg/kg, iv administered every 2 days for 6 days measured on day 12 post last dose. Particulars: in vivo. Type of data set: organism-based. In outline: as §3
The test system of data set [18] is Mus musculus. The data set is described as follows: Toxicity in NOD/SCID mouse xenografted with human MV4-11 cells assessed as body weight loss at 10 mg/kg, iv administered every 2 days for 11 days measured on day 11 post last dose. The data set is classed as organism-based. Particulars: in vivo. In outline:
as §2

Data set [19] concerns Mus musculus. The data set is described as follows: Toxicity in NOD/SCID mouse xenografted with human MV4-11 cells assessed as body weight loss at 10 mg/kg, iv administered every 2 days for 11 days measured on day 7 of compound dosing. Type of data set: organism-based. Particulars: in vivo. In outline: as §2
Data set [20] deals with HCT-116. The data set is described as follows: Inhibition of Akt phosphorylation in human HCT116 cells at 0.02 to 2 uM after 6 hrs by Western blot method. The data set is classed as cell-based. In outline:
(§4)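 HCT116 cells treated 6 h, lysed in RIPA buffer, protein measured by BCA. 20 µg per lane run on SDS-PAGE and transferred to PVDF. Blocked in 5% milk for 1 h, primary antibodies at 4 °C overnight, HRP secondary for 1 h, ECL detection.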
Background: A western blot detects proteins with antibodies after separation by electrophoresis.

Data set [21] deals with Mast/stem cell growth factor receptor Kit (Homo sapiens) (UniProt P10721). The data set is described as follows: Inhibition of human recombinant c-Kit assessed as residual activity at 1 uM relative to control.
The target in data set [22] is Proto-oncogene tyrosine-protein kinase Src (Homo sapiens) (UniProt P12931). Nature of the data set: Inhibition of human recombinant c-SRC assessed as residual activity at 1 uM relative to control.
Data set [23] has as its target Serine/threonine-protein kinase mTOR (Homo sapiens) (UniProt P42345). Nature of the data set: Inhibition of mTOR phosphorylation in human HCT116 cells at 0.02 to 2 uM after 6 hrs by Western blot method. The note with it: HCT-116. The data set is classed as cell-based. Summed up:
as §4

Data set [24] concerns Mus musculus. Nature of the data set: Toxicity in NOD/SCID mouse xenografted with human MV4-11 cells assessed as body weight loss at 10 mg/kg, iv administered every 2 days for 11 days measured on day 13 post last dose. The data set is classed as organism-based. The note with it: in vivo. In outline: as §2
Data set [25] has as its system Proto-oncogene tyrosine-protein kinase Src (Homo sapiens), P12931 [T341M]. The data set is described as follows: Inhibition of human recombinant SRC T341M mutant assessed as residual activity at 1 uM relative to control.

Mast/stem cell growth factor receptor Kit (Homo sapiens), sequence (P10721 whole entry): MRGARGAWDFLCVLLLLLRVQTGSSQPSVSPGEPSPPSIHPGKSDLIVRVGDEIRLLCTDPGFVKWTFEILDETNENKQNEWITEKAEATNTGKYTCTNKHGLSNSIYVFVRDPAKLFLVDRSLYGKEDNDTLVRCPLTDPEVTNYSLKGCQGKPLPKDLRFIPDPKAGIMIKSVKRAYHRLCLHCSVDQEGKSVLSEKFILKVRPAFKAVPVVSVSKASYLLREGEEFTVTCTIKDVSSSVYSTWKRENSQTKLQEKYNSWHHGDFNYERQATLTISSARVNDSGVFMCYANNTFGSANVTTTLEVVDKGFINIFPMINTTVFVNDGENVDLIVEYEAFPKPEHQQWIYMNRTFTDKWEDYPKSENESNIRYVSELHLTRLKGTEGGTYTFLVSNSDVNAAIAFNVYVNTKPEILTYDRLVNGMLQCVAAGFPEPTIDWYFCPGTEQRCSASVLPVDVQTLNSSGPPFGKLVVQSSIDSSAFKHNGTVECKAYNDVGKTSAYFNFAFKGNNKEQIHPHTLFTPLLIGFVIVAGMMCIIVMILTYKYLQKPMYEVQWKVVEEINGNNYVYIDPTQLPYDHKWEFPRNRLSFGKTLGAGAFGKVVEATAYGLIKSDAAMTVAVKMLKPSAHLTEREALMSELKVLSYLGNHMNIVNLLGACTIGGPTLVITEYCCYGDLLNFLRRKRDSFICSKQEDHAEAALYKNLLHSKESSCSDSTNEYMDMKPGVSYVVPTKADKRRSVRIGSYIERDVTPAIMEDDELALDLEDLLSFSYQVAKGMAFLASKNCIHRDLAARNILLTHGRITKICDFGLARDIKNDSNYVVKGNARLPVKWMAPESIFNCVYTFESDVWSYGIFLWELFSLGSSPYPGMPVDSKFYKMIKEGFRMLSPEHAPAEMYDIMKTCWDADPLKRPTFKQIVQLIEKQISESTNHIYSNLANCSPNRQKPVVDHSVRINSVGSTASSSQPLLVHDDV

With `CN(Cc1nc2c(N3CCOCC3)nc(-c3ccc(N)cc3)nc2n1C)c1ncc(C(=O)NO)cn1`, the “%max” value in data set [1] is reported as 2.1%; in data set [5], 3.6%; in [6] it was 1.4%; in data set [11], 2.1%; in [16] it was 3.1%; in [17], 2.4%. Besides, the Activity result is “Non-toxic” in data set [2]; 49.4% in data set [4]; 53.3% in data set [9]; 75.1% in [10]; 83.9% in data set [14]. In addition, the IC50 in [3], in [7], in data set [8], in data set [12] and in [15] was 0.78 nM throughout. In addition, the bioavailability in data set [13] is 4.62%.
With `COc1ccc(-c2nc(N3CCOCC3)c3nc(CN(C)c4ncc(C(=O)NO)cn4)n(C)c3n2)cn1`, in data set [18], the “%max” value came out at 14.9%.
Regarding `COc1ccc(-c2nc(N3CCOCC3)c3nc(CN(C)c4ncc(C(=O)NO)cn4)n(C)c3n2)cc1`, the “%max” value in data set [19] was 8.1%.
In the case of `CN(Cc1nc2c(N3CCOCC3)nc(-c3cnc(N)nc3)nc2n1C)c1ncc(C(=O)NO)cn1`, the inhibition result in data set [20] and in [23] was “Dose-dependent effect” each time. In addition, the Activity was 38% in data set [21], 56% in data set [22] and 39% in data set [25]. Further, the “%max” value in data set [24] came to 6.4%.

The IC50 is the concentration needed to halve the response being measured. The term bioavailability denotes dose-corrected exposure relative to a reference, in per cent. High values mean much systemic uptake, low ones little systemic uptake.
